The subject of assay [1] is Rattus norvegicus. In words: Inhibitory activity against developing adjuvant-induced arthritis (Dev AA) in rat at 50 mg/kg concentration. The format is functional.
Assay [2] deals with Rattus norvegicus. In words: Inhibitory activity against developing adjuvant-induced arthritis (Dev AA) in rat at 5 mg/kg concentration; decrease in paw volume statistically significant compared to control. Format: functional.
The next assay has as its target Cyclooxygenase (Homo sapiens, UniProt P35354+P23219). In words: Inhibitory activity against Prostaglandin G/H synthase from human platelets was determined.
Assay [3] addresses T1, Polyunsaturated fatty acid 5-lipoxygenase (Homo sapiens) (UniProt P09917).
T1 sequence (whole entry): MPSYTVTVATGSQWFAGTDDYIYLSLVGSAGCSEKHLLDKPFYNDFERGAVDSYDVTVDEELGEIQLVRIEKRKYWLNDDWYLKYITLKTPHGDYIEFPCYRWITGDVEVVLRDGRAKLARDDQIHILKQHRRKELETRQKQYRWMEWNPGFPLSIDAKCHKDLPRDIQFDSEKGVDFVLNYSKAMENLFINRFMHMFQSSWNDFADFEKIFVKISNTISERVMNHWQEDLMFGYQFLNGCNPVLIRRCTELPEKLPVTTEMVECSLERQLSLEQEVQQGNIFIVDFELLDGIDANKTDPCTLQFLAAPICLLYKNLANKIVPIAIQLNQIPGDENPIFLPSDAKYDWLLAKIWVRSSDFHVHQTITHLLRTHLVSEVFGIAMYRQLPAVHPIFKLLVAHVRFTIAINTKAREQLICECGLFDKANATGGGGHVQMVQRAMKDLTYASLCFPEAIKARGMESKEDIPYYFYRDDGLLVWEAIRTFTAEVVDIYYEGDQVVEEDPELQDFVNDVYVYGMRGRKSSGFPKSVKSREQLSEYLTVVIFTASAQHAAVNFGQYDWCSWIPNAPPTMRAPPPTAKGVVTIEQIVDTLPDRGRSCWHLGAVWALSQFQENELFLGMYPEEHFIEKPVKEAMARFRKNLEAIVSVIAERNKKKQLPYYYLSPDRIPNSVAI
In words: Inhibitory activity against lipoxygenase (LO) at 10 uM concentration. In outline: (§1)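 Human peripheral blood leukocytes (5 × 10^6/0.5 mL) in pH 7.2 phosphate buffer with 0.6 mM Ca2+ and 1.0 mM Mg2+ incubated with compound for 15 min at 37 °C with shaking. 5-HETE band area measured as % of total radioactivity. Inhibition = (1 − cmd/cntl) × 100; single determination in duplicate; ANOVA, p<0.05.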

The target in assay [4] is T1, Polyunsaturated fatty acid 5-lipoxygenase (Homo sapiens). In words: Inhibitory activity against lipoxygenase (LO) at 1 uM concentration. In outline:
as §1

In general, inhibition in vivo refers to the drop in the measured response relative to a control, in per cent. What is called IC50 is the concentration that inhibits the measured activity by half. A higher IC50 goes with a need for much substance. What is called inhibition is how much of the control response was suppressed. As for `CC(C)(C)c1cc(/C=C/c2cccs2)cc(C(C)(C)C)c1O`, the inhibition in vivo at 50 mg/kg in the assay on Rattus norvegicus [1] was 77%. In addition, in the assay with Rattus norvegicus [2], the inhibition in vivo at 5 mg/kg amounted to 57%. This molecule also returned an IC50 against Cyclooxygenase of 0.063 µM. The inhibition was found to be 88% in assay [3] and 25% in assay [4].

For the origin of these results see ChEMBL document CHEMBL1124310, “Antiinflammatory 2,6-di-tert-butyl-4-(2-arylethenyl)phenols” (J Med Chem, 1989).
